The list is not random: actives were taken first. Their share in the collection is about 1.8%.
M5 antag = human M5 muscarinic receptor antagonists, primary screen, CHO cells, Fluo-8 calcium fluorescence | AID 624040, 2012 | CHO-hM5 cells, ACh EC80 | hit rate 0.59% among 360,000 | Muscarinic acetylcholine receptor M5 (Homo sapiens), P08912 | inhibition, % at 3 µM;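 active = inhibition above a per-plate cutoff, the mean of that plate's test compounds plus 3 SD, cut at about 27% in these data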;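 note: 0% = acetylcholine EC80 with DMSO and 100% = DMSO without agonist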
Target sequence (P08912 whole entry, looked up): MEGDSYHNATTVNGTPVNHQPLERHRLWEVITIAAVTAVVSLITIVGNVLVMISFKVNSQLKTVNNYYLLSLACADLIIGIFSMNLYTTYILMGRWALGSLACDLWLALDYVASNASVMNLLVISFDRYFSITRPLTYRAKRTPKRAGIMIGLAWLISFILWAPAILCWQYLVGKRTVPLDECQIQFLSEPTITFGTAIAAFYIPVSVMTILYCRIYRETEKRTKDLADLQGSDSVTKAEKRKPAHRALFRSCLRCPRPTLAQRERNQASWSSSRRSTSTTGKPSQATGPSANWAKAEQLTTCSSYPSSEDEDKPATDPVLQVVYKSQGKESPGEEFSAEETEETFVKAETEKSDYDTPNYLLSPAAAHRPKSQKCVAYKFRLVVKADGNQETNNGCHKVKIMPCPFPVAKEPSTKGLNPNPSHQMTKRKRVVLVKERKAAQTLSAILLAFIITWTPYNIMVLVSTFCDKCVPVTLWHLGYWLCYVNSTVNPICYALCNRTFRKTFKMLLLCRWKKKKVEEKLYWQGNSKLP
CHRM4 antagonist = human M4 muscarinic receptor antagonists, primary screen, CHO cells, Fluo-8 calcium fluorescence. Muscarinic acetylcholine receptor M4 (Homo sapiens), P08173. AID 624125, 2012. inhibition, % at 3 µM. CHO-hM4 cells, ACh EC80. hit rate 0.73% among 360,000;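 active = inhibition above its plate's cutoff, the mean inhibition of sample wells plus 3 SD, cut at about 27% in these data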;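 note: 0% = acetylcholine EC80 with DMSO and 100% = DMSO without agonist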
CHRM5 PAM = human M5 muscarinic receptor positive allosteric modulators, primary screen, CHO-K1 cells, Fluo-8 calcium fluorescence; Muscarinic acetylcholine receptor M5 (Homo sapiens), P08912; CHO-K1 hM5, ACh EC20 PAM; 0% = ACh EC20, 100% = ACh EC100; activation, % at 3 µM; hit rate 0.3% among 360,000; AID 624038, 2012;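 active = activation above the run cutoff, the mean activation of all test compounds plus 3 SD, cut at about 18% in these data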
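System – CHO-K1 hM5 cells · Compound – 3 µM, single dose · Incubation – compound preincubation 140 s before EC20 acetylcholine addition · Technique – Fluo-8 calcium fluorescence · Measure – Max/basal fluorescence ratio as % of EC20–EC100 ACh window · Benchmarks – low control EC20 acetylcholine (0%), high control EC100 acetylcholine (100%) · Replication – singlicate, one well per test compound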
M4 PAM = human M4 muscarinic receptor positive allosteric modulators, primary screen, CHO-K1 cells, Fluo-8 calcium fluorescence; Muscarinic acetylcholine receptor M4 (Homo sapiens), P08173; hit rate 0.4% among 360,000; AID 624126, 2012; CHO-K1 hM4/Gqi5, ACh EC20; 0% = ACh EC20, 100% = maximal ACh; activation, % at 3 µM;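 active = activation above its plate's cutoff, the mean activation of sample wells plus 3 SD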
M5 ag = human M5 muscarinic receptor agonists, primary screen, CHO-K1 cells, Fluo-8 calcium fluorescence; CHO-K1 hM5 cells; 0% DMSO wells, 100% maximal acetylcholine response; activation, % at 3 µM; hit rate 0.19% among 360,000; AID 624037, 2012;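 active = activation above the run's mean over test compounds plus 3 SD, cut at about 23% in these data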;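 note: signal is peak over basal fluorescence ratio across the kinetic read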
M4 ag = human M4 muscarinic receptor agonists, primary screen, CHO-K1 cells, Fluo-8 calcium fluorescence | CHO-K1 hM4/Gqi5; vehicle 0%, full acetylcholine response 100% | activation, % at 3 µM | hit rate 0.14% among 360,000 | AID 624127, 2012;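 active = activation above the run mean over all test wells plus 3 SD, cut at about 32% in these data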;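 note: peak over basal fluorescence ratio per well then scaled between controls; 0% = DMSO wells and 100% = acetylcholine at EC100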
Active calls of the source: *; ! = not confirmed by another sample.

SMILES	M5 antag	CHRM4 antagonist	CHRM5 PAM	M4 PAM	M5 ag	M4 ag
CCOC(=O)C1CCCN(CC(=O)Nc2cc(C)cc(C)c2)C1 (stereo not given)	2.6	-4.7	0.2	2.2	1.3	0.1
COC(=O)c1[nH]c2ccc(F)cc2c1NS(=O)(=O)c1ccc(OC)cc1	1.1	29.4*	-6.5	-12.7	-2.5	7.9
COc1ccccc1NC(=O)C(C)OC(=O)CCCc1c[nH]c2ccccc12 (stereo not given)	-1.7	1.4	-2.4	0.8	2.5	3.6
CC(C)(C)NC(=O)C(c1ccncc1)N(Cc1ccc(F)cc1)C(=O)c1ccc(-c2ccccc2)[nH]1 (stereo not given)	-5.7	0.6	5.4	3.9	-3.1	1.6
Cc1c(/C=N/NC(=O)c2cccs2)c2ccccc2n1Cc1ccccc1Cl	-9.7	-11.1	5.4	7.1	-4.4	-0.3
Cc1cc([N+](=O)[O-])nn1CC(=O)Nc1ccccn1	7.7	-1.8	-0.7	24.8*	-3.2	0.5
COC(CNS(=O)(=O)c1ccc(S(=O)(=O)NC2CC2)cc1)OC	6.6	-5.1	3.1	3.9	-1.4	0.1
CCCNC(=S)Nc1cccc(C(F)(F)F)c1	1.6	-0.6	1.2	6.5	0.9	1.1
CCNc1nc(NCC)nc(N(C#N)C(C)C)n1	6.2	4.8	6.3	3.3	4.3	0.5
O=C(Cn1nc(-c2ccccc2)ccc1=O)Nc1ccc(N2CCN(C(=O)c3cccs3)CC2)cc1	4.6	0.2	-4.3	-5.3	-4.2	3.5
CCN1CCN(c2ccc(S(=O)(=O)N3CCOCC3)cc2NC(=O)CCOc2ccccc2)CC1	29.2*	-1.1	-9.9	5.4	-5.0	2.3
CCOC(=O)C1CCCN(Cc2nc3ccc([N+](=O)[O-])cc3c(=O)n2-c2ccc(OC)cc2OC)C1 (stereo not given)	2.2	9.7	-13.0	-24.0	29.2*	6.2
O=C(CN1CCC(NC(=O)C2CCCCC2)CC1)NCc1ccco1	-10.3	-17.9	-2.0	3.5	-3.5	0.4
c1ccc2oc(SCc3cn4ccsc4n3)nc2c1	6.6	37.5*	-5.6	-16.8	-13.2	0.2
Cc1ccc(S(=O)(=O)c2ccc(C)cc2)cc1	-2.2	13.0	-0.3	-8.1	-5.0	-1.8
O=C(Nc1ccc(-c2nc3ccc(NC(=O)c4cccs4)cc3[nH]2)cc1)c1cccs1	27.3*	45.9*	-13.6	-21.5	-0.1	5.0
COc1ccc(-c2nc(C(=O)O)cs2)cc1OC	-15.2	-19.1	26.2*	6.8	3.1	1.6
CC(=O)/C(C(=N)N1CCN(C(c2ccccc2)c2ccccc2)CC1)=C(\C)O	83.4*	91.4*	-19.9	-24.6	-7.6	2.4
CCN(CC)c1ccc(C=C2C(=O)OC3(CCCCC3)OC2=O)cc1	10.3	-2.9	-2.2	9.0	-2.5	0.3
COC(=O)c1ccc(NC(=O)Nc2ccc([N+](=O)[O-])cc2)cc1	34.6*	13.5	-22.9	-8.8	4.5	17.6
NC(=O)c1ccccc1N/C=C/C(=O)c1ccc(Cl)cc1Cl	-10.1	-18.0	47.2*	4.5	-3.8	0.2
Nc1ncnc2c1ncn2[C@@H]1O[C@H](C(=O)N[C@H]2c3ccccc3C[C@H]2O)[C@@H](O)[C@H]1O	9.9	1.2	11.9	6.9	2.3	-0.2
O=C(CCl)N(c1ccc(Cl)cc1)c1c[nH]c2ccccc12	6.3	34.8*	5.1	5.3	8.4	8.1
OC(COc1ccc(C2C=CCC2)cc1)CN1CCCCC1 (stereo not given)	-3.8	4.5	3.9	-5.1	-6.1	1.9
Cc1ccc(C)c(Cn2nnc(C(=O)Nc3ccc4c(c3)OCCO4)c2N)c1	5.9	-4.1	2.3	6.8	36.2*	22.9
SMILES	M5 antag	CHRM4 antagonist	CHRM5 PAM	M4 PAM	M5 ag	M4 ag
Cn1c(SCC(N)=O)nnc1C1CCN(S(=O)(=O)c2ccccc2C(F)(F)F)CC1	2.1	-5.8	6.9	5.4	-3.5	0.6
C#Cc1cccc(Nc2nc(NCc3ccccc3OC)nc3ccsc23)c1	36.1*	30.2*	-17.0	-9.7	3.4	14.2
Cc1c(Br)cc(C(=O)NCc2ccco2)c(C)c1C	-3.0	7.6	1.0	-0.7	-10.5	0.6
O=C(Cc1ccccc1)NN=Cc1ccccc1	4.0	-7.2	-0.9	9.3	-0.1	0.8
CCOc1ccc2[nH]c3c(NCC(C)C)ncnc3c2c1	-5.1	2.3	-5.8	-6.3	0.8	3.8
N#C/C(=C/c1ccc(-c2ccc(S(N)(=O)=O)cc2)o1)c1nc2ccccc2s1	47.6*	26.5*	-17.9	-8.4	32.4*	19.4
CCN(CC)CCN1C(=O)C(=O)/C(=C(/O)c2c(C)[nH]c(C(=O)OC)c2C)C1c1ccccc1 (stereo not given)	4.1	1.3	2.5	29.5*	-2.0	0.9
Cc1ccccc1Cn1nnc(C(=O)Nc2ccc3c(c2)OCCO3)c1N	2.9	-7.7	6.9	-4.3	6.6	4.2
C=CCNC(=O)N1CCCC(C(=O)c2cccc(OC(C)C)c2)C1 (stereo not given)	3.3	4.4	-0.8	-7.4	2.3	-2.0
COc1ccc(C(=O)Nc2cccc([N+](=O)[O-])c2)cc1Br	5.7	-4.0	-0.3	-0.2	-2.4	1.2
CCN1CCN(Cc2ccc(C(=O)Nc3ccc(C)c(NCc4cnc(NC(=O)OC)cn4)c3)cc2C(F)(F)F)CC1	4.8	33.1*!	-4.7	-4.1	-3.4	-0.2
COc1ccc(CSc2nnc3[nH]c(=O)cc(N)n23)cc1	35.3*	-8.5	-13.1	19.8	-6.8	0.9
O=C(O)C1C(c2ccccc2)C(C(=O)Oc2ccccc2)C1c1ccccc1 (stereo not given)	4.8	1.9	-2.1	-3.7	-0.2	0.5
CCOC(=O)N1CCC(N2C(=O)c3ccc(C(=O)O)cc3C2=O)CC1	-4.1	-3.3	21.1*	4.1	-3.3	0.8
CN(C)c1nc(OCCOC(=O)c2ccccc2)nc(N(C)C)n1	-6.1	2.3	-5.5	0.8	26.2*	-0.3
CCN(CC)c1nc2c(c(=O)n(C)c(=O)n2C)n1CCCc1ccccc1	8.8	-8.8	-0.6	-1.5	2.1	1.7
Cc1ccccc1C(=O)OCC(=O)NCC1COc2ccccc2O1 (stereo not given)	1.1	-11.6	-1.0	4.2	1.0	0.5
